One compound from ChEMBL document CHEMBL2331420, “Synthesis, cytotoxicity and antiplasmodial activity of novel ent-kaurane derivatives” (Eur J Med Chem, 2013) can be followed below.

The nature of data set [1]: Growth inhibition against human IGROV cells after 72 hrs by inverted microscopy. It counts as functional. The procedure, abridged:
(§1)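 Cells seeded at 2×10^4 cells/well in MEM10FCS containing compound at the test concentrations and exposed continuously for 72 h at 37 °C, 10% CO₂, 98% humidity. Untreated control wells were counted daily to confirm exponential growth. Cells were stained with crystal violet and inspected by inverted microscope, and inhibition was judged against controls. GI50 (50% growth inhibition) is the mean of duplicate wells.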

Data set [2] in a line: Selectivity index, ratio of CC50 for human HepG2 cells to IC50 for chloroquine-resistant Plasmodium falciparum W2 infected in human erythrocytes. Format: functional. The procedure, abridged: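 HepG2 hepatoma cells in RPMI1640 with 5% FBS, 4×10^4 cells/well, allowed 18 h at 37 °C. Four serial dilutions from 1000 µg/mL, final DMSO 0.01%, in triplicate, for 24 h at 37 °C. Cytotoxic concentration taken from the dose–response curve, then divided by the antiplasmodial IC50.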

The next data set relates to HT-29. The experiment in a line: Growth inhibition against human HT-29 cells after 72 hrs by inverted microscopy. It counts as functional. Particulars: HT-29, 72 h. The procedure, abridged: as §1
Data set [3] can be described thus: Growth inhibition against human IGROV-ET cells after 72 hrs by inverted microscopy. It counts as functional. The procedure, abridged: as §1
The nature of data set [4]: Growth inhibition against human LoVo/DX cells after 72 hrs by inverted microscopy. It counts as functional. The procedure, abridged:
as §1

Another data set has as its system PANC-1. The experiment in a line: Growth inhibition against human PANC1 cells after 72 hrs by inverted microscopy. Format: functional. The conditions noted are these: PANC-1, 72 h. The procedure, abridged: as §1
Data set [5] is described as follows: Toxicity in RBC (unknown origin) assessed as hemolysis at 139 uM. It counts as cell-based. The conditions noted are these: erythrocyte.
The next data set deals with HeLa. The data set is described as follows: Growth inhibition against human HeLa cells after 72 hrs by inverted microscopy. Format: functional. The procedure, abridged: as §1
Data set [6] can be described thus: Cytotoxicity against human HepG2 cells after 24 hrs by MTT assay. It counts as cell-based. The procedure, abridged:
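Hep G2A16 hepatoma cells kept in RPMI1640 with 5% FBS and gentamicin, trypsinised and plated at 4×10^4 cells/well, then left 18 h at 37 °C before dosing. Compounds were given in triplicate at four serial-dilution concentrations starting at 1000 µg/mL, with final DMSO 0.01%, for 24 h at 37 °C. MTT (6 mg/mL in PBS) was added for 1 h 30 min, solubilised in DMSO and read at 570 nm. Cytotoxic concentration was taken from the dose–response curve.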
(Formazan colour is commonly taken as a measure of viable cells.)

The subject of a further data set is LoVo. The experiment in a line: Growth inhibition against human LoVo cells after 72 hrs by inverted microscopy. It counts as functional. Put shortly:
as §1

The test system of another data set is Plasmodium falciparum. The experiment in a line: Antiplasmodial activity against chloroquine-resistant Plasmodium falciparum W2 infected in human erythrocytes assessed as inhibition of parasite growth after 24 hrs by [3H]hypoxanthine incorporation assay. Format: functional, organism-based. Put shortly: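 Ring-stage parasites, sorbitol-synchronised, in human O-negative erythrocytes in RPMI with 10% human plasma; plated at 1% parasitemia, 1% haematocrit. Compounds diluted from DMSO stocks in hypoxanthine-free medium, final DMSO 0.002%. After 24 h, [3H]-hypoxanthine (0.5 μCi/well) added for another 18 h at 37 °C. Incorporation compared with drug-free controls, IC50 by linear interpolation. Three experiments, each in triplicate.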

In the next data set the test system is K562. The experiment in a line: Growth inhibition against human K562 cells after 72 hrs by inverted microscopy. Format: functional. Particulars: K562, 72 h. The procedure, abridged: as §1

Molecules are shown by their SMILES. A value given as a limit tells only on which side of the number the result lay.

With `COC(=O)[C@]1(C)CCC[C@]2(C)[C@@H]1CC[C@@]13C[C@H](C[C@H]4O[C@]412)[C@]1(CO1)C3`, the GI50 (in data set [1]; in the data set with HT-29; in data set [3]; in [4]; in the data set with PANC-1; in the data set on HeLa) was more than 8.66 µM in each case. The 50% growth inhibitory concentration (GI50) in the data set on LoVo and with K562 was more than 8.66 µM throughout. Also, the “Ratio CC50/IC50” value in data set [2] was 117.4. Also, the Activity result in data set [5] is given as “Toxic”. The CC50 (in general, the concentration giving 50% cytotoxicity) at 24 h in [6] was found to be 810 µM. Further, in the data set on Plasmodium falciparum, the concentration for half-maximal inhibition (IC50) (usually the point on the concentration scale where inhibition reaches its midpoint) stood at 6.9 µM.
